# ChEMBL document CHEMBL4400568, “The design of 1,4-naphthoquinone derivatives and mechanisms underlying apoptosis induction through ROS-dependent MAPK/Akt/STAT3 pathways in human lung cancer cells” (Bioorg Med Chem, 2019)
# Active and inactive are the calls of the source. The rule behind the calls is not given here.
# What was measured:
# [1] = tested on: A549; test: Inhibition of ERK phosphorylation in human A549 cells at 3 uM after 3 to 24 hrs by Western blot analysis; format: cell-based
# Procedure, shortened: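 A549 cells exposed to 3 μM for 3, 6, 12 or 24 h. Lysate protein (30 μg) run on 12% SDS-PAGE and blotted to nitrocellulose. Membranes blocked in 5% skim milk, primary antibodies at 4°C overnight, then HRP anti-IgG secondary for 1 h at room temperature. β-actin was the internal control. Bands quantified by densitometry; three independent experiments, mean ± SD.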
# [2] = biological target: RAC-alpha serine/threonine-protein kinase (Homo sapiens) (UniProt P31749); test: Modulation of AKT in human A549 cells assessed as decrease in cyclinD1 levels measured after 24 hrs in presence of Akt inhibitor-LY10249 by Western blot analysis; format: cell-based
# Chain of RAC-alpha serine/threonine-protein kinase (Homo sapiens) (P31749 whole entry): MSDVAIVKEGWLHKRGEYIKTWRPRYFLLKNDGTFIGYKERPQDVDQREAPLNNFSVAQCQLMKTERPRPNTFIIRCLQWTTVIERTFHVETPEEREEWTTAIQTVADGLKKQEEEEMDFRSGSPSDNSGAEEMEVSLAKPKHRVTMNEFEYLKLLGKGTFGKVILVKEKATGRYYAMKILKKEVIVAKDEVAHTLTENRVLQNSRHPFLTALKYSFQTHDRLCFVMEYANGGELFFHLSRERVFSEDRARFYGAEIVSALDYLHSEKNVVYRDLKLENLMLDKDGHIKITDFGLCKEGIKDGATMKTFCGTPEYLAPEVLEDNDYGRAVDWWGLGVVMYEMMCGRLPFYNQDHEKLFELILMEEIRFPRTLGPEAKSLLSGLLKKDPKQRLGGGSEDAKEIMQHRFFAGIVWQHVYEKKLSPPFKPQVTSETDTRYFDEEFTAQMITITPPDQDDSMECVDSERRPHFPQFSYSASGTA
# Procedure, shortened: (§1)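 A549 cells pre-incubated for 30 min with 12.1 μM kinase inhibitor: SB203580 (p38), SP600125 (JNK), FR180204 (ERK) or LY10249 (Akt). Compound treatment followed for 24 h. Lysates (30 μg protein) analysed by 12% SDS-PAGE and nitrocellulose immunoblot with HRP detection. Three independent experiments, mean ± SD.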
# [3] = tested on: A549; test: Induction of apoptosis in human A549 cells assessed as increase in cleaved caspase-3 expression at 3 uM by Western blot analysis; format: functional, cell-based; details: TDE = time-dependent effect
# Procedure, shortened: (§2)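 A549 cells exposed to 3 μM for 3, 6, 12 or 24 h; where NAC is used, 10 mM NAC is added 30 min before 24 h treatment. Lysate protein (30 μg) is run on 12% SDS-PAGE, blotted to nitrocellulose, blocked in 5% milk, primary antibody overnight at 4°C, then HRP anti-IgG. β-actin loading control; densitometry; three independent experiments, mean ± SD.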
# [4] = tested on: A549; test: Cell cycle arrest in human A549 cells assessed as decrease in cyclinD1/E levels at 3 uM by Western blot analysis; format: functional, cell-based; details: TDE = time-dependent effect; procedure, shortened: as §2
# [5] = tested on: A549; test: Induction of ROS generation in human A549 cells assessed as intracellular ROS level at 3 uM after 3 hrs by DCFH-DA staining-based flow cytometric analysis (reference value: 51.8%); format: functional
# Procedure, shortened: (§3)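 A549 cells loaded with DCFH-DA (10 μM per legend) for 30 min, then exposed to 3 μM at 37°C for 3, 6, 12 or 24 h. After two PBS washes, intracellular fluorescence is quantified by flow cytometry. Three independent experiments, mean ± SD.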
# [6] = tested on: A549; test: Cell cycle arrest in human A549 cells assessed as accumulation of cells at S phase at 3 uM after 24 hrs by propidium iodide staining-based flow cytometric analysis (reference value: 13.85%); format: functional
# [7] = tested on: A549; test: Cell cycle arrest in human A549 cells assessed as accumulation of cells at G2 phase at 3 uM after 6 hrs by propidium iodide staining-based flow cytometric analysis (reference value: 24.02%); format: functional
# [8] = tested on: A549; test: Cell cycle arrest in human A549 cells assessed as decrease in CDK4/6 levels at 3 uM by Western blot analysis; format: functional, cell-based; details: TDE = time-dependent effect; procedure, shortened: as §2
# [9] = tested on: A549; test: Induction of ROS generation in human A549 cells at 3 uM by DCFH-DA staining-based flow cytometric analysis; format: functional, cell-based; details: TDE = time-dependent effect; procedure, shortened: as §3
# [10] = biological target: MAP kinase p38 (Homo sapiens) (UniProt O15264+Q15759+Q16539+P53778); test: Modulation of p38 MAPK in human A549 cells assessed as reduction in STAT3 phosphorylation measured after 24 hrs in presence of p38 inhibitor SB203580 by Western blot analysis; format: cell-based; procedure, shortened: as §1
# [11] = biological target: RAC-alpha serine/threonine-protein kinase (Homo sapiens) (UniProt P31749); test: Modulation of AKT in human A549 cells assessed as decrease in CDK6 levels measured after 24 hrs in presence of Akt inhibitor-LY10249 by Western blot analysis; format: cell-based; procedure, shortened: as §1
# [12] = biological target: c-Jun N-terminal kinase, JNK (Homo sapiens) (UniProt P45983+P53779+P45984); test: Modulation of JNK in human A549 cells assessed as increase in cleaved caspase-3 measured after 24 hrs in presence of JNK inhibitor-SP600125 by Western blot analysis; format: cell-based
# [13] = tested on: A549; test: Cell cycle arrest in human A549 cells assessed as accumulation of cells at G2 phase at 3 uM after 3 hrs by propidium iodide staining-based flow cytometric analysis (reference value: 24.02%); format: functional
# [14] = tested on: A549; test: Induction of apoptosis in human A549 cells assessed as decrease in Bcl-2 expression at 3 uM after 24 hrs by Western blot analysis; format: functional, cell-based; procedure, shortened: as §2
# [15] = tested on: A549; test: Induction of apoptosis in human A549 cells assessed as early apoptotic cells at 3 uM after 12 hrs by Annexin V-FITC/propidium iodide staining-based flow cytometric analysis (reference value: 2.73%); format: functional
SMILES,inhibition [1],Activity [2],Activity [3],Activity [4],Activity [5],Activity [6],Activity [7],Activity [8],Activity [9],Activity [10],Activity [11],Activity [12],Activity [13],Activity [14],Activity [15]
CCCS(=O)(=O)C12OC1C(=O)c1c(OC)ccc(OC)c1C2=O (stereo not given),Active,Active,Tde,Tde,57.9%,7.41%,18.26%,Tde,Tde,inactive,Active,inactive,23.47%,Active,35.37%
CCCCCCCCCS(=O)(=O)C12OC1C(=O)c1c(OC)ccc(OC)c1C2=O (stereo not given),Active,Active,Tde,Tde,52.52%,6.03%,22.02%,Tde,Tde,inactive,Active,inactive,26.58%,Active,16.92%
